From ChEMBL document CHEMBL4190349, “Synthesis and 2D-QSAR studies of neolignan-based diaryl-tetrahydrofuran and -furan analogues with remarkable activity against Trypanosoma cruzi and assessment of the trypanothione reductase activity” (Eur J Med Chem, 2017)
Active and inactive are the calls of the source. The calls are words filed in the database; no cut-off is given here.

Assays:
[1] = Cytotoxicity in C57BL/6 mouse spleen cells assessed as reduction in cell viability up to 250 uM incubated for 24 hrs by propidium iodide staining based flow cytometry
Outline: (§1)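 Spleen cells from C57BL/6 mice, after red-cell lysis with Tris–NH4Cl, in RPMI with 5% FBS, seeded at 6.5×10^6/mL. Exposed 24 h at 37°C to 250 to 1.50 µM. Stained with 10 µg/mL propidium iodide and read by flow cytometry. 1% Tween 20 was the death control. Run in triplicate.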

Trypanosoma cruzi [2] = assay: Antitrypanosomal activity against Trypanosoma cruzi Tulahuen trypomastigotes expressing beta-galactosidase gene incubated for 4 days by beta-galactosidase mediated CPRG substrate hydrolysis assay; format: functional, organism-based; conditions: 96 h
Outline: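 Tulahuen lacZ (β-galactosidase-expressing) cell-derived trypomastigotes, 5×10^5 per well, exposed 4 days at 37°C to serial concentrations 500 to 3.75 µM. Then PBS with 0.5% Triton X-100 and 100 µM CPRG was added, followed by 4 h at 37°C. Absorbance at 570 nm reflects viability. Run in duplicate. EC50 comes from dose-response curves.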

[3] = Selectivity index, ratio of CC50 for cytotoxicity in C57BL/6 spleen cells to EC50 for Antitrypanosomal activity against Trypanosoma cruzi Tulahuen trypomastigotes; format: toxicity, cell-based; conditions: C57BL/6, mouse, read-out: Ratio CC50/EC50
[4] = Cytotoxicity in C57BL/6 mouse spleen cells assessed as reduction in cell viability incubated for 24 hrs by propidium iodide staining based flow cytometry; outline: as §1
Trypanosoma cruzi [5] = assay: Antitrypanosomal activity against Trypanosoma cruzi Y trypomastigotes; format: functional, organism-based
Outline: (§2)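 Y strain trypomastigotes plated at 1×10^6 parasites/mL and exposed to serial concentrations of 500 to 3.75 µM. After 24 h, parasites were removed and counted in a Neubauer chamber. EC50 comes from dose-response curves.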

Trypanosoma cruzi [6] = assay: Antitrypanosomal activity against Trypanosoma cruzi Tulahuen amastigotes expressing beta-galactosidase gene infected in LLC-MK2 cells incubated for 4 days after 4 hrs post infection by beta-galactosidase mediated CPRG substrate hydrolysis assay; format: functional, organism-based; conditions: in the assay text read “24 hrs post infection” for “4 hrs post infection”
Outline: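 LLC-MK2 cells in phenol-red-free RPMI 1640 with 5% FBS, seeded at 2×10^4 cells/mL for 24 h. Infected with Tulahuen lacZ trypomastigotes (3:1 parasite:cell) at 37°C and washed at 4 h. Compounds (500 to 0.24 µM) added 24 h post-infection for 4 days at 37°C. After washing, Triton X-100/100 µM CPRG lysis, 4 h at 37°C, A570. Untreated infected wells were controls.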

Trypanothione reductase = Trypanothione reductase (Trypanosoma cruzi, UniProt P28593); assay: (§3) Inhibition of Trypanosoma cruzi trypanothione reductase expressed in Escherichia coli BL21 (DE3) pre-incubated for 30 mins using TS2 substrate in presence of NADPH by colorimetric microplate assay
Chain of Trypanothione reductase (P28593 whole entry): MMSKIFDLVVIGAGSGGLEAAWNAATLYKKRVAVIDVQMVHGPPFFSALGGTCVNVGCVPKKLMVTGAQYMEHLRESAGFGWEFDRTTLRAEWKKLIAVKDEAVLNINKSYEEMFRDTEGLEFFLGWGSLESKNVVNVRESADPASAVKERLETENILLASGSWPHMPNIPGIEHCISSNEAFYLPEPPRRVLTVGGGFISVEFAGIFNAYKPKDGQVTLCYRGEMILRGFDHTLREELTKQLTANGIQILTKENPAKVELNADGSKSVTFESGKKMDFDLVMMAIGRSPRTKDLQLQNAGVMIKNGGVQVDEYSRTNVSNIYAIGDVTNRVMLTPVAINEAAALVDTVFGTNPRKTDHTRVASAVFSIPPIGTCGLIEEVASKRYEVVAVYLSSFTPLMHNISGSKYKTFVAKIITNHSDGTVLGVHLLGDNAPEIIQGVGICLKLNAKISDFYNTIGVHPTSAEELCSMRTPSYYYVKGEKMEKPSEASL
Outline: (§4)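 Recombinant T. cruzi TR expressed in E. coli BL21DE3 and affinity-purified. Assay: TcTR 5 m-unit, 40 mM HEPES pH 7.5, 0.15 mM NADPH, 1 mM EDTA, 1 µM TS2, compounds in DMSO (final 1% DMSO control). Pre-incubated 30 min at 27°C, then DTNB added, and A412 read every 5 min for 30 min.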

Trypanosoma cruzi [7] = assay: Antitrypanosomal activity against Trypanosoma cruzi Y trypomastigotes assessed as induction of parasite lysis; format: functional, organism-based; outline: as §2
Trypanosoma cruzi [8] = assay: Growth inhibition of Trypanosoma cruzi amastigotes at 20 ug/ml; format: functional; conditions: read-out: GI
[9] = target: Trypanothione reductase (Trypanosoma cruzi) (UniProt P28593); assay: as §3; outline: as §4
Chain of Trypanothione reductase (Trypanosoma cruzi) (P28593 whole entry, looked up): as the sequence (P28593 whole entry) above

Trypanosoma cruzi [10] = assay: Antitrypanosomal activity against Trypanosoma cruzi; format: functional, organism-based

| EC50 (Trypanosoma cruzi [2]) [µM] | IC50 (Trypanosoma cruzi [2]) [µM] | SMILES | Activity [1] | other results |
| --- | --- | --- | --- | --- |
| 26.2 | 26.2 | COc1cc(C2CCC(c3ccccc3)O2)cc(OC)c1OC (stereo unspecified) | Non-Toxic | – |
| 9.07 | 9.08 | COc1ccc(C2CCC(c3ccccc3)O2)cc1 (stereo unspecified) | Non-Toxic | – |
| 14 | 14 | COc1ccc(C(O)C#CC(O)c2ccccc2)cc1 (stereo unspecified) | Non-Toxic | – |
| 21 | 21 | c1ccc(-c2ccc(-c3ccccc3)o2)cc1 | – | selectivity ratio [3]: 9.2; CC50 at 24 h [4]: 194 µM |
| 36 | 36 | COc1ccc(C(=O)CCC(=O)c2ccccc2)cc1OC | Non-Toxic | – |
| 193 | 193 | COc1cccc(C(O)CCC(O)c2ccccc2)c1 (stereo unspecified) | Non-Toxic | – |
| 1.34 | 1.34 | COc1ccc(-c2ccc(-c3ccccc3)o2)cc1OC | Non-Toxic | EC50 (Trypanosoma cruzi [5]): 32.6 µM; EC50 (Trypanosoma cruzi [6]): 126 µM; IC50 (Trypanothione reductase): 19.2 µM |
| 2.67 | – | COc1ccc([C@H]2O[C@@H](c3ccc(OC)c(OC)c3)[C@H](C)[C@H]2C)cc1OC [VERAGUENSIN] | – | EC50 (Trypanosoma cruzi [7]): 2.3 µM |
| 2.29 | 2.29 | COc1cccc(C2CCC(c3ccccc3)O2)c1 (stereo unspecified) | Non-Toxic | EC50 (Trypanosoma cruzi [5]): 34.2 µM; EC50 (Trypanosoma cruzi [6]): 126 µM |
| 29.1 | 29.1 | COc1cc(-c2ccc(-c3ccccc3)o2)cc(OC)c1OC | Non-Toxic | – |
| 18.3 | 18.3 | COc1cccc(C(=O)CCC(=O)c2ccccc2)c1 | Non-Toxic | – |
| – | – | NS(=O)(=O)c1ccc(-c2ccco2)cc1 | – | inhibition of growth at 20 µg/mL (Trypanosoma cruzi [8]): 70% |
| 19.9 | 19.9 | COc1ccc(C(O)CCC(O)c2ccccc2)c(OC)c1 (stereo unspecified) | – | selectivity ratio [3]: 11.9; CC50 at 24 h [4]: 236 µM |
| 199 | 199 | O=C(CCC(=O)c1ccccc1)c1ccccc1 | – | selectivity ratio [3]: 1.1; CC50 at 24 h [4]: 220 µM |
| 83.1 | 83.2 | COc1ccc(C(O)CCC(O)c2ccccc2)cc1OC (stereo unspecified) | Non-Toxic | – |
| 37.9 | 37.8 | COc1ccc(C(O)C#CC(O)c2ccccc2)c(OC)c1 (stereo unspecified) | Non-Toxic | – |
| 4.75 | 4.75 | COc1ccc(-c2ccc(-c3ccccc3)o2)cc1 | Non-Toxic | EC50 (Trypanosoma cruzi [5]): 19.2 µM; EC50 (Trypanosoma cruzi [6]): 127 µM; IC50 (Trypanothione reductase): 7.4 µM |
| 39.1 | 39.1 | COc1cccc(C(O)C#CC(O)c2ccccc2)c1 (stereo unspecified) | Non-Toxic | – |
| 67.6 | 67.6 | COc1cc(OC)cc(C(O)CCC(O)c2ccccc2)c1 (stereo unspecified) | Non-Toxic | – |
| 33.2 | 33.2 | OC(CCC(O)c1ccccc1)c1ccccc1 (stereo unspecified) | – | selectivity ratio [3]: 5; CC50 at 24 h [4]: 166 µM |

| EC50 (Trypanosoma cruzi [2]) [µM] | IC50 (Trypanosoma cruzi [2]) [µM] | SMILES | Activity [1] | other results |
| --- | --- | --- | --- | --- |
| 68.1 | 68.1 | COc1ccc(C(O)CCC(O)c2ccccc2)cc1 (stereo unspecified) | Non-Toxic | – |
| 0.75 | 0.75 | COc1ccc(C2CCC(c3ccccc3)O2)c(OC)c1 (stereo unspecified) | Non-Toxic | EC50 (Trypanosoma cruzi [5]): 1.05 µM; EC50 (Trypanosoma cruzi [6]): 19.8 µM |
| 8.98 | 8.97 | COc1ccc(C(O)C#CC(O)c2ccccc2)cc1OC (stereo unspecified) | Non-Toxic | – |
| 18.7 | 18.7 | OC(C#CC(O)c1ccccc1)c1ccccc1 (stereo unspecified) | Non-Toxic | – |
| 77.5 | 77.4 | COc1cc(C(O)CCC(O)c2ccccc2)cc(OC)c1OC (stereo unspecified) | – | selectivity ratio [3]: 1.5; CC50 at 24 h [4]: 115 µM |
| 1.69 | 1.69 | COc1cc(OC)cc(C(=O)CCC(=O)c2ccccc2)c1 | Non-Toxic | EC50 (Trypanosoma cruzi [5]): 15.9 µM |
| 7.79 | 7.8 | COc1ccc(C(=O)CCC(=O)c2ccccc2)c(OC)c1 | Non-Toxic | EC50 (Trypanosoma cruzi [5]): 1.76 µM |
| 36.9 | 36.9 | COc1cc(C(=O)CCC(=O)c2ccccc2)cc(OC)c1OC | Non-Toxic | – |
| – | – | COc1ccc(-c2ccc(-c3ccc(OC)c(OC)c3)o2)cc1OC | – | inhibition of growth at 20 µg/mL (Trypanosoma cruzi [8]): 65% |
| 4.88 | 4.88 | COc1cc(C(O)C#CC(O)c2ccccc2)cc(OC)c1OC (stereo unspecified) | Non-Toxic | EC50 (Trypanosoma cruzi [5]): 97.1 µM |
| 4.98 | 4.98 | COc1cc(OC)cc(C(O)C#CC(O)c2ccccc2)c1 (stereo unspecified) | – | selectivity ratio [3]: 15.8; CC50 at 24 h [4]: 78.6 µM |
| 15.9 | 15.9 | COc1ccc(C(=O)CCC(=O)c2ccccc2)cc1 | Non-Toxic | – |
| 3.34 | 3.34 | COc1cccc(-c2ccc(-c3ccccc3)o2)c1 | Non-Toxic | EC50 (Trypanosoma cruzi [5]): 34.2 µM; EC50 (Trypanosoma cruzi [6]): 126 µM; IC50 (Trypanothione reductase): 8.9 µM |
| 12.1 | 12.1 | COc1cc(OC)cc(C2CCC(c3ccccc3)O2)c1 (stereo unspecified) | Non-Toxic | – |
| 37.3 | 37.3 | c1ccc(C2CCC(c3ccccc3)O2)cc1 (stereo unspecified) | Non-Toxic | – |
| 0.01 | – | COc1cc(OC)cc(-c2ccc(-c3ccccc3)o2)c1 | Non-Toxic | EC50 (Trypanosoma cruzi [5]): 4.08 µM; EC50 (Trypanosoma cruzi [6]): 133 µM; inhibition [9]: inactive |
| – | – | COc1cc([C@@H]2O[C@@H](c3cc(OC)c(OCc4ccccc4)c(OC)c3)C(CO)=C2C)cc(OC)c1OC | – | EC50 (Trypanosoma cruzi [10]): 1.5 µM |
| 28.6 | – | COc1cc([C@@H]2O[C@@H](c3cc(OC)c(OC)c(OC)c3)[C@H](C)[C@H]2C)cc(OC)c1OC [GRANDISIN] | – | EC50 (Trypanosoma cruzi [7]): 3.7 µM |
| 1.12 | 1.12 | COc1ccc(-c2ccc(-c3ccccc3)o2)c(OC)c1 | Non-Toxic | EC50 (Trypanosoma cruzi [5]): 35.9 µM; EC50 (Trypanosoma cruzi [6]): 19 µM; IC50 (Trypanothione reductase): 17.7 µM |
| 24.6 | 24.6 | COc1ccc(C2CCC(c3ccccc3)O2)cc1OC (stereo unspecified) | Non-Toxic | – |

| SMILES | EC50 (Trypanosoma cruzi [2]) [µM] | IC50 (Trypanosoma cruzi [2]) [µM] | Activity [1] | other results |
| --- | --- | --- | --- | --- |
| O=C(Cn1ccnc1[N+](=O)[O-])NCc1ccccc1 [BENZNIDAZOLE] | 1.65 | – | – | EC50 (Trypanosoma cruzi [5]): 0.04 µM |
